Assays:
Rattus norvegicus [1] = assay: Biodistribution in thyroid 24 hours after iv injection in walker tumor bearing rat; type: ADME, organism-based, Thyroid gland; details: in vivo
Method in brief: (§1)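 Female Sprague–Dawley rats (200–250 g) were inoculated in the right hind limb with 5.0 × 10⁶ Walker 256 cells in saline and used 6–10 days later, when tumors averaged 10 g. The radioiodinated agent, in 2–3% Tween-20/saline after ethanol removal, was given as 5–10 μCi in 0.5 mL by tail vein to anesthetized rats. Tissues were dissected, weighed and counted with decay correction. Values are % ID/g, mean ± SEM, n = 3.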

Rattus norvegicus [2] = assay: Biodistribution in thyroid 48 hours after iv injection in walker tumor bearing rat; type: ADME, organism-based, Thyroid gland; details: in vivo; method in brief: as §1
Rattus norvegicus [3] = assay: Biodistribution in tumor 24 hours after iv injection in walker tumor bearing rat; type: ADME, organism-based; details: in vivo; method in brief: as §1
Rattus norvegicus [4] = assay: Biodistribution in tumor 48 hours after iv injection in walker tumor bearing rat; type: ADME, organism-based; details: in vivo; method in brief: as §1
Rattus norvegicus [5] = assay: Ratio of the biodistribution in tumor to blood 24 hours after iv injection in walker tumor bearing rat; type: ADME, organism-based; details: tumour
Method in brief: (§2)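 Walker 256 tumor-bearing female Sprague–Dawley rats were given 5–10 μCi of radioiodinated agent in Tween-20/saline iv by tail vein (n = 3 per time point). After dissection and decay-corrected counting, tumor % ID/g was divided by blood or liver % ID/g.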

Rattus norvegicus [6] = assay: Ratio of the biodistribution in tumor to blood 48 hours after iv injection in walker tumor bearing rat; type: ADME, organism-based; details: in vivo; method in brief: as §2
Rattus norvegicus [7] = assay: Ratio of the biodistribution in tumor to liver 48 hours after iv injection in walker tumor bearing rat; type: ADME, organism-based; details: in vivo; method in brief: as §2
Rattus norvegicus [8] = assay: Biodistribution in blood 24 hours after iv injection in walker tumor bearing rat; type: ADME, organism-based; details: in vivo; method in brief: as §1
Rattus norvegicus [9] = assay: Biodistribution in blood 48 hours after iv injection in walker tumor bearing rat; type: ADME, organism-based; details: in vivo; method in brief: as §1
Rattus norvegicus [10] = assay: Biodistribution in duodenum 48 hours after iv injection in walker tumor bearing rat; type: ADME, organism-based; details: in vivo; method in brief: as §1
Rattus norvegicus [11] = assay: Biodistribution in injected site 24 hours after iv injection in walker tumor bearing rat; type: ADME, organism-based; details: in vivo; method in brief: as §1
Rattus norvegicus [12] = assay: Biodistribution in injected site 48 hours after iv injection in walker tumor bearing rat; type: ADME, organism-based; details: in vivo; method in brief: as §1
Rattus norvegicus [13] = assay: Biodistribution in kidney 24 hours after iv injection in walker tumor bearing rat; type: ADME, organism-based; details: in vivo; method in brief: as §1
Rattus norvegicus [14] = assay: Biodistribution in kidney 48 hours after iv injection in walker tumor bearing rat; type: ADME, organism-based; details: in vivo; method in brief: as §1
Rattus norvegicus [15] = assay: Biodistribution in liver 24 hours after iv injection in walker tumor bearing rat; type: ADME, organism-based; details: in vivo; method in brief: as §1
Rattus norvegicus [16] = assay: Biodistribution in liver 48 hours after iv injection in walker tumor bearing rat; type: ADME, organism-based; details: in vivo; method in brief: as §1
Rattus norvegicus [17] = assay: Biodistribution in lung 24 hours after iv injection in walker tumor bearing rat; type: ADME, organism-based; details: in vivo; method in brief: as §1
Rattus norvegicus [18] = assay: Biodistribution in lung 48 hours after iv injection in walker tumor bearing rat; type: ADME, organism-based; details: in vivo; method in brief: as §1
Rattus norvegicus [19] = assay: Biodistribution in muscle 24 hours after iv injection in walker tumor bearing rat; type: ADME, organism-based, Muscle tissue; details: in vivo; method in brief: as §1
Rattus norvegicus [20] = assay: Biodistribution in muscle 48 hours after iv injection in walker tumor bearing rat; type: ADME, organism-based, Muscle tissue; details: in vivo; method in brief: as §1
Rattus norvegicus [21] = assay: Biodistribution in ovary 24 hours after iv injection in walker tumor bearing rat; type: ADME, organism-based, Female gonad; details: in vivo; method in brief: as §1
Rattus norvegicus [22] = assay: Biodistribution in ovary 48 hours after iv injection in walker tumor bearing rat; type: ADME, organism-based, Female gonad; details: in vivo; method in brief: as §1
Rattus norvegicus [23] = assay: Biodistribution in plasma 24 hours after iv injection in walker tumor bearing rat; type: ADME, organism-based; details: in vivo; method in brief: as §1
Rattus norvegicus [24] = assay: Biodistribution in plasma 48 hours after iv injection in walker tumor bearing rat; type: ADME, organism-based; details: in vivo; method in brief: as §1
Rattus norvegicus [25] = assay: Biodistribution in spleen 24 hours after iv injection in walker tumor bearing rat; type: ADME, organism-based; details: in vivo; method in brief: as §1
Rattus norvegicus [26] = assay: Biodistribution in spleen 48 hours after iv injection in walker tumor bearing rat; type: ADME, organism-based; details: in vivo; method in brief: as §1
Rattus norvegicus [27] = assay: Ratio of the biodistribution in tumor to liver 24 hours after iv injection in walker tumor bearing rat; type: ADME, organism-based; details: in vivo; method in brief: as §2
Rattus norvegicus [28] = assay: Biodistribution in duodenum 24 hours after iv injection in walker tumor bearing rat; type: ADME, organism-based; details: in vivo; method in brief: as §1

SMILES	ID/g (Rattus norvegicus [1]) [%]	ID/g (Rattus norvegicus [2]) [%]	ID/g (Rattus norvegicus [3]) [%]	ID/g (Rattus norvegicus [4]) [%]	ID/g (Rattus norvegicus [5])	ID/g (Rattus norvegicus [6])	ID/g (Rattus norvegicus [7])	ID/g (Rattus norvegicus [8]) [%]	ID/g (Rattus norvegicus [9]) [%]	ID/g (Rattus norvegicus [10]) [%]	ID/g (Rattus norvegicus [11]) [%]	ID/g (Rattus norvegicus [12]) [%]	ID/g (Rattus norvegicus [13]) [%]	ID/g (Rattus norvegicus [14]) [%]	ID/g (Rattus norvegicus [15]) [%]	ID/g (Rattus norvegicus [16]) [%]	ID/g (Rattus norvegicus [17]) [%]	ID/g (Rattus norvegicus [18]) [%]	ID/g (Rattus norvegicus [19]) [%]	ID/g (Rattus norvegicus [20]) [%]	also measured
CO[C@@H](COCCCCCCCCCCCCc1cccc(I)c1)COP(=O)([O-])OCC[N+](C)(C)C	10.33	13.69	0.78	0.45	11.1	15	2	0.07	0.03	0.23	0.26	0.24	0.37	0.16	0.53	0.23	0.35	0.14	0.05	0.02	ID/g (Rattus norvegicus [21]): 0.31%; ID/g (Rattus norvegicus [22]): 0.14%; ID/g (Rattus norvegicus [23]): 0.06%; ID/g (Rattus norvegicus [24]): 0.03%; ID/g (Rattus norvegicus [25]): 0.43%; ID/g (Rattus norvegicus [26]): 0.1%; ID/g (Rattus norvegicus [27]): 1.5; ID/g (Rattus norvegicus [28]): 1.04%
CO[C@H](COCCCCCCCCCCCCc1cccc(I)c1)COP(=O)([O-])OCC[N+](C)(C)C	23.81	24.11	0.55	0.43	11	14.3	1.7	0.05	0.03	0.34	0.23	0.25	0.33	0.2	0.52	0.25	0.29	0.14	0.04	0.02	ID/g (Rattus norvegicus [21]): 0.28%; ID/g (Rattus norvegicus [22]): 0.14%; ID/g (Rattus norvegicus [23]): 0.06%; ID/g (Rattus norvegicus [24]): 0.03%; ID/g (Rattus norvegicus [25]): 0.37%; ID/g (Rattus norvegicus [26]): 0.1%; ID/g (Rattus norvegicus [27]): 1.1; ID/g (Rattus norvegicus [28]): 0.73%
COC(COCCCCCCCCCCCCc1cccc(I)c1)COP(=O)([O-])OCC[N+](C)(C)C (racemic)	47.22	24.44	0.85	0.56	12.1	11.2	1.6	0.07	0.05	0.44	0.24	0.17	0.46	0.24	0.81	0.35	0.34	0.2	0.04	0.03	ID/g (Rattus norvegicus [21]): 0.37%; ID/g (Rattus norvegicus [22]): 0.27%; ID/g (Rattus norvegicus [23]): 0.1%; ID/g (Rattus norvegicus [24]): 0.05%; ID/g (Rattus norvegicus [25]): 0.42%; ID/g (Rattus norvegicus [26]): 0.17%; ID/g (Rattus norvegicus [27]): 1.1; ID/g (Rattus norvegicus [28]): 1.12%

— ChEMBL document CHEMBL1128508, “Synthesis and biological evaluation of radioiodinated phospholipid ether stereoisomers” (J Med Chem, 1995)
